Data set [1] relates to Mus musculus. Description: Antiinflammatory activity against carrageenan-induced paw edema in Swiss albino mouse assessed as swelling thickness at 100 mg/kg, po after 90 mins. It counts as functional. The method in brief: (§1)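 Oral dosing in 0.5% CMC; vehicle to controls. Then carrageenan (0.5 mg/25 ll, freshly suspended in 154 mM saline) injected into the right hind paw subplantar tissue; saline into the left paw. Right-left footpad thickness difference measured by dial gauge calliper every 90 min over 6 h. Inhibition % is relative to vehicle control. n = 6; mean ± SEM.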

Data set [2] concerns Mus musculus. In words: Antiinflammatory activity against carrageenan-induced paw edema in Swiss albino mouse assessed as swelling thickness at 100 mg/kg, po after 180 mins. The format is functional. Summed up:
as §1

The test system of data set [3] is Mus musculus. Description: Antiinflammatory activity against carrageenan-induced paw edema in Swiss albino mouse assessed as swelling thickness at 100 mg/kg, po after 270 mins. It counts as functional. The method in brief:
as §1

Data set [4] has as its system Mus musculus. In words: Antiinflammatory activity against carrageenan-induced paw edema in Swiss albino mouse assessed as swelling thickness at 100 mg/kg, po after 360 mins. It counts as functional. Summed up:
as §1

The test system of data set [5] is Mus musculus. Description: Analgesic activity against p-benzoquinone-induced abdominal constriction in Swiss albino mouse assessed as number of writhings at 100 mg/kg, po. The format is functional, Abdomen. Summed up: (§2)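 Test samples given orally in 0.5% CMC; vehicle to controls. 60 min later, 2.5% (v/v) p-benzoquinone in distilled water, 0.1 ml/10 g, given i.p. Mice housed singly; writhes counted for 15 min starting 5 min after injection. Activity is % change from vehicle controls. n = 6; mean ± SEM.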

In data set [6] the test system is Mus musculus. Description: Gastric-ulcerogenic effect in Swiss albino mouse assessed as lesions at 100 mg/kg, po. The format is functional, organism-based. On the set-up: dose 100 mg/kg. Summed up:
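Mice killed under deep ether anesthesia 3 h after the writhing test; the oral dose in 0.5% CMC was the one used in that test. Stomachs removed, opened along the great curvature and examined under a dissecting microscope for lesions or bleeding. Reported as ratio of ulceration; n = 6.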

The subject of data set [7] is Mus musculus. Description: Acute toxicity in Swiss albino mouse assessed as lethal effect at 25 mg/kg/day, po after 72 hrs. It counts as organism-based. On the set-up: route oral. The settings on record: in vivo. Summed up: (§3)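 Oral single dose suspended in 0.5% carboxymethylcellulose, given after a 24 h fast; food and water returned 1 h after dosing. Vehicle-only controls. Mice observed at 1 h, then once daily for 72 h, for toxic signs and mortality.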

For data set [8], the system named is Mus musculus. In words: Acute toxicity in Swiss albino mouse assessed as lethal effect at 50 mg/kg/day, po after 72 hrs. It counts as organism-based. On the set-up: route oral. The settings on record: in vivo. Summed up:
as §3

The test system of data set [9] is Mus musculus. Description: Acute toxicity in Swiss albino mouse assessed as lethal effect at 100 mg/kg/day, po after 72 hrs. It counts as organism-based. More on the design: route oral. The settings on record: in vivo. The method in brief:
as §3

The test system of data set [10] is Mus musculus. Description: Acute toxicity in Swiss albino mouse assessed as lethal effect at 200 mg/kg/day, po after 72 hrs. It counts as organism-based. More on the design: route oral. As to conditions: in vivo. The method in brief: as §3
Data set [11] deals with Mus musculus. In words: Inhibition of carrageenan-induced paw edema in Swiss albino mouse at 100 mg/kg, po after 90 mins relative to control. As to conditions: 1.5 h. The format is functional. Summed up: as §1
In data set [12] the test system is Mus musculus. Description: Inhibition of carrageenan-induced paw edema in Swiss albino mouse at 100 mg/kg, po after 180 mins relative to control. As to conditions: 3 h. It counts as functional. The method in brief:
as §1

Data set [13] has as its system Mus musculus. Description: Inhibition of carrageenan-induced paw edema in Swiss albino mouse at 100 mg/kg, po after 270 mins relative to control. The format is functional. As to conditions: 4.5 h. Summed up: as §1
In data set [14] the test system is Mus musculus. Description: Inhibition of carrageenan-induced paw edema in Swiss albino mouse at 100 mg/kg, po after 360 mins relative to control. As to conditions: 6 h. The format is functional. The method in brief:
as §1

For data set [15], the system named is Mus musculus. Description: Inhibition of p-benzoquinone-induced writhing in Swiss albino mouse at 100 mg/kg, po relative to control. It counts as functional. Summed up: (§4)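 Mice, n = 6 per group, dosed orally with a suspension in 0.5% sodium CMC. 60 min later, 0.1 ml/10 g of 2.5% […] p-benzoquinone in distilled water given ip. Abdominal writhes counted per animal for 15 min, starting 5 min after injection. Expressed as % change in mean writhing count versus vehicle controls.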

Data set [16] has as its system Mus musculus. Description: Analgesic activity against p-benzoquinone-induced abdominal constriction in Swiss albino mouse assessed as number of writhings at 200 mg/kg, po. It counts as functional, Abdomen. Summed up: as §2
Data set [17] has as its system Mus musculus. In words: Inhibition of p-benzoquinone-induced writhing in Swiss albino mouse at 200 mg/kg, po relative to control. It counts as functional. The method in brief:
as §4

Calls of active or inactive are those of the source. No cut-off for these calls is given here.

In the case of `CS(=O)(=O)c1nc(-c2cccc(Br)c2)n[nH]1`, the Activity is recorded as 48.2 10^-2mm in the data set with Mus musculus [1]; 55.9 10^-2mm in the data set with Mus musculus [2]; 65.8 10^-2mm in the data set on Mus musculus [3]; 80.5 10^-2mm in the data set on Mus musculus [4]; 48.2 in the data set with Mus musculus [5]; “Non-toxic” in the data set on Mus musculus [7]. Also, the Activity entry in the data set on Mus musculus [8], with Mus musculus [9] and with Mus musculus [10] was “Non-toxic” throughout. In addition, in the data set with Mus musculus [6], the result was Active.

For the molecule `CSc1nc(-c2ccccc2Cl)n[nH]1`, the Activity in the data set on Mus musculus [1] was 42.7 10^-2mm; with Mus musculus [2], 48.8 10^-2mm; in the data set on Mus musculus [3], 52.8 10^-2mm; in the data set on Mus musculus [4] it was 57 10^-2mm; in the data set on Mus musculus [5], 41.8; in the data set with Mus musculus [7] it was “Non-toxic”. The Activity entry in the data set with Mus musculus [8], in the data set on Mus musculus [9] and in the data set on Mus musculus [10] was “Non-toxic” each time. Besides, the inhibition in vivo at 100 mg/kg with Mus musculus [11] stood at 4.7%; in the data set with Mus musculus [12], 5.2%; in the data set with Mus musculus [13] it was 10.2%; in the data set on Mus musculus [14], 17.2%; in the data set with Mus musculus [15], 11.6%. In the data set with Mus musculus [6], the outcome was Active.

Regarding `CS(=O)(=O)c1nc(-c2ccccc2)n[nH]1`, the Activity in the data set on Mus musculus [1] is 44.2 10^-2mm; with Mus musculus [2], 45.2 10^-2mm; in the data set on Mus musculus [3] it was 47.5 10^-2mm; in the data set on Mus musculus [4] it was 56.7 10^-2mm; in the data set with Mus musculus [5] it was 37.4; with Mus musculus [7], “Non-toxic”. In addition, the Activity result with Mus musculus [8], with Mus musculus [9] and in the data set on Mus musculus [10] was “Non-toxic” each time. Further, the inhibition in vivo at 100 mg/kg in the data set on Mus musculus [11] stood at 1.3%; with Mus musculus [12], 12.2%; in the data set with Mus musculus [13], 19.2%; in the data set with Mus musculus [15] it was 20.9%. In the data set on Mus musculus [6], the result was Active.

In the case of `CCSc1nc(-c2cccc(Br)c2)n[nH]1`, the Activity is 48.5 10^-2mm with Mus musculus [1]; 52.3 10^-2mm in the data set with Mus musculus [2]; 55.3 10^-2mm in the data set on Mus musculus [3]; 58.3 10^-2mm in the data set on Mus musculus [4]; 51.5 in the data set on Mus musculus [5]; “Non-toxic” with Mus musculus [7]. The Activity result in the data set with Mus musculus [8], with Mus musculus [9] and with Mus musculus [10] was “Non-toxic” in each case. The outcome in the data set on Mus musculus [6] was Active.

Regarding `CSc1n[nH]c(-c2ccc(Cl)cc2)n1`, the Activity result in the data set on Mus musculus [7], in the data set on Mus musculus [8], in the data set on Mus musculus [9] and with Mus musculus [10] was “Non-toxic” throughout.

In the case of `CS(=O)(=O)c1nc(-c2ccc(Br)cc2)n[nH]1`, the Activity is reported as 51.2 10^-2mm with Mus musculus [1]; 55.2 10^-2mm with Mus musculus [2]; 59.5 10^-2mm with Mus musculus [3]; 64 10^-2mm in the data set with Mus musculus [4]; 49.4 in the data set with Mus musculus [5]; “Non-toxic” in the data set on Mus musculus [7]. The Activity entry in the data set with Mus musculus [8], with Mus musculus [9] and in the data set on Mus musculus [10] was “Non-toxic” in each case.

As for `CCS(=O)(=O)c1nc(-c2cccc(Br)c2)n[nH]1`, the Activity in the data set with Mus musculus [1] is listed as 68.8 10^-2mm; with Mus musculus [2] it was 74.9 10^-2mm; in the data set with Mus musculus [3], 85.6 10^-2mm; in the data set with Mus musculus [4], 91.7 10^-2mm; in the data set on Mus musculus [5], 45.2; in the data set with Mus musculus [7], “Non-toxic”. In addition, the Activity result in the data set on Mus musculus [8], with Mus musculus [9] and with Mus musculus [10] was “Non-toxic” in each case. The molecule further had an inhibition in vivo at 100 mg/kg with Mus musculus [15] of 4.4%.

With `CSc1nc(-c2ccc(Br)cc2)n[nH]1`, the Activity in the data set on Mus musculus [1] is listed as 46.9 10^-2mm; in the data set with Mus musculus [2], 54.1 10^-2mm; with Mus musculus [3], 63.3 10^-2mm; in the data set with Mus musculus [4], 70.9 10^-2mm; with Mus musculus [5] it was 58.9; in the data set with Mus musculus [7], “Non-toxic”. The Activity result in the data set with Mus musculus [8], in the data set with Mus musculus [9] and with Mus musculus [10] was “Non-toxic” each time.

Regarding `CSc1nc(-c2ccccc2)n[nH]1`, the Activity is 38.1 10^-2mm with Mus musculus [1]; 44.5 10^-2mm with Mus musculus [2]; 47.6 10^-2mm with Mus musculus [3]; 54.4 10^-2mm in the data set on Mus musculus [4]; 40.2 in the data set on Mus musculus [5]; “Non-toxic” with Mus musculus [7]. Further, the Activity result with Mus musculus [8], in the data set on Mus musculus [9] and with Mus musculus [10] was “Non-toxic” throughout. The inhibition in vivo at 100 mg/kg in the data set on Mus musculus [11] was 14.9%; in the data set with Mus musculus [12], 13.6%; in the data set on Mus musculus [13], 19%; in the data set on Mus musculus [14] it was 20.9%; with Mus musculus [15], 15%.

`CCSc1nc(-c2ccccc2)n[nH]1`: the Activity with Mus musculus [1] is recorded as 46 10^-2mm; in the data set with Mus musculus [2], 48.3 10^-2mm; in the data set on Mus musculus [3], 51.2 10^-2mm; in the data set with Mus musculus [4] it was 54.7 10^-2mm; in the data set on Mus musculus [5], 46.1; in the data set on Mus musculus [7], “Non-toxic”. Also, the Activity entry in the data set with Mus musculus [8], in the data set with Mus musculus [9] and with Mus musculus [10] was “Non-toxic” throughout. For the same molecule, in the data set with Mus musculus [15], 100 mg/kg produced 2.5% inhibition in vivo. Also, in the data set with Mus musculus [6], the result was Active.

As to `CCSc1nc(-c2ccc(Br)cc2)n[nH]1`, the Activity in the data set on Mus musculus [1] is given as 59.6 10^-2mm; in the data set on Mus musculus [2], 69.2 10^-2mm; with Mus musculus [3] it was 78.2 10^-2mm; with Mus musculus [4], 88.3 10^-2mm; with Mus musculus [5], 49.2; in the data set on Mus musculus [7], “Non-toxic”. The Activity result in the data set on Mus musculus [8], with Mus musculus [9] and with Mus musculus [10] was “Non-toxic” in each case.

Take `CC(=O)Oc1ccccc1C(=O)O` [ASPIRIN]: the Activity amounted to 21.2 with Mus musculus [5] and 23.8 in the data set with Mus musculus [16]. This molecule also gave an inhibition in vivo at 100 mg/kg with Mus musculus [15] of 55.2%. In addition, the inhibition in vivo at 200 mg/kg in the data set with Mus musculus [17] turned out to be 53.6%.

Turning to `CSc1nc(-c2cccc(Br)c2)n[nH]1`, the Activity was 47.5 10^-2mm in the data set with Mus musculus [1]; 57.3 10^-2mm in the data set with Mus musculus [2]; 67.7 10^-2mm with Mus musculus [3]; 79.5 10^-2mm in the data set with Mus musculus [4]; 46.8 in the data set on Mus musculus [5]; “Non-toxic” in the data set on Mus musculus [7]. For the same molecule, the Activity result with Mus musculus [8], in the data set on Mus musculus [9] and in the data set on Mus musculus [10] was “Non-toxic” each time. In addition, the inhibition in vivo at 100 mg/kg in the data set with Mus musculus [15] stood at 1.1%. Also, the outcome in the data set with Mus musculus [6] was Active.

(Values after ChEMBL document CHEMBL1142894, “Preparation of 5-aryl-3-alkylthio-l,2,4-triazoles and corresponding sulfones with antiinflammatory-analgesic activity” (Bioorg Med Chem, 2007).)
